Assay results published in ChEMBL document CHEMBL1141860, “Synthesis and monoamine transporter affinity of 3-aryl substituted trop-2-enes” (Bioorg Med Chem Lett, 2005).

Key:
[1] = target: Monoamine transporters; serotonin & dopamine (Homo sapiens) (UniProt P31645+Q01959); test: Selectivity for human DAT over human SERT; format: protein assay
[2] = target: Sodium-dependent dopamine transporter (Homo sapiens, UniProt Q01959); test: Displacement of [3H]WIN-35428 from human DAT
[3] = target: Sodium-dependent serotonin transporter (Homo sapiens, UniProt P31645); test: Displacement of [3H]Citalopram from human SERT
Sodium-dependent serotonin transporter, sequence (P31645 whole entry): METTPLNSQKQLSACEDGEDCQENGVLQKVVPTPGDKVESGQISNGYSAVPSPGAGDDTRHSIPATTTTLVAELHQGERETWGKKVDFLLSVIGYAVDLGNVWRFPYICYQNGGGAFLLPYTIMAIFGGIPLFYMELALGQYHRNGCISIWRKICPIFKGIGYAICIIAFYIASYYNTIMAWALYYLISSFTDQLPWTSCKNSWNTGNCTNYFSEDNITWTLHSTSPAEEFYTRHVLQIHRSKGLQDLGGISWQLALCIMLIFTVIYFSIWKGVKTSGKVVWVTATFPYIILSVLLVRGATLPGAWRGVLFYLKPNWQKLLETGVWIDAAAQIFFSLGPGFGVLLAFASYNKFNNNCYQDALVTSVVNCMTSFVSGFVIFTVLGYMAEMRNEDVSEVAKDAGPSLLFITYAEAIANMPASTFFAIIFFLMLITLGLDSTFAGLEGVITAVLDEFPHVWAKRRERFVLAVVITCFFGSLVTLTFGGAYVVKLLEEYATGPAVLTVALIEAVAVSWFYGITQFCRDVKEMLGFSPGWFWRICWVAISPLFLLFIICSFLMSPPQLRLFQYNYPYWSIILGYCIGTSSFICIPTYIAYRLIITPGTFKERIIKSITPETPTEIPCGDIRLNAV
Method in brief: (§1)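 Competitive radioligand binding at human transporters. The tritiated standard ligand matched each transporter: WIN-35,428 for DAT, citalopram for SERT, and nisoxetine for NET.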

[4] = target: Monoamine transporters; Norepinephrine & dopamine (Homo sapiens) (UniProt Q01959+P23975); test: Selectivity for human DAT over human NET; format: protein assay
Monoamine transporters; Norepinephrine & dopamine (Homo sapiens), sequence (P23975 whole entry, looked up): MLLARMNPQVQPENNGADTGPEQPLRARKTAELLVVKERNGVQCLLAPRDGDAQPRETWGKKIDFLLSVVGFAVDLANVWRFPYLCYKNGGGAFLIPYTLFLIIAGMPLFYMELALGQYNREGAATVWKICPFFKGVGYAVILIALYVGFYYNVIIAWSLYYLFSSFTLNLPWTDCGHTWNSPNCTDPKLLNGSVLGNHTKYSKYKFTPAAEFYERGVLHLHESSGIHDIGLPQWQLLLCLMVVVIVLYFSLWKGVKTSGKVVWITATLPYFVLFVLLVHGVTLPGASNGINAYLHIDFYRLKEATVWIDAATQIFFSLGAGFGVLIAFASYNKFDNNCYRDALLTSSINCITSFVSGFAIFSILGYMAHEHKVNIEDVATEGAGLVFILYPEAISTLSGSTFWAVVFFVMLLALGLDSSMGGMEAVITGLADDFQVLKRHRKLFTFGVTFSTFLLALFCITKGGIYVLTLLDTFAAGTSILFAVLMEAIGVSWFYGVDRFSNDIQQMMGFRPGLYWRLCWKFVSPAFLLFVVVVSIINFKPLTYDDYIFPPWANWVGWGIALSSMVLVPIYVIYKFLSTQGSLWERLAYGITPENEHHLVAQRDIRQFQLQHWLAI
Monoamine transporters; Norepinephrine & dopamine (Homo sapiens), sequence (Q01959 whole entry, looked up): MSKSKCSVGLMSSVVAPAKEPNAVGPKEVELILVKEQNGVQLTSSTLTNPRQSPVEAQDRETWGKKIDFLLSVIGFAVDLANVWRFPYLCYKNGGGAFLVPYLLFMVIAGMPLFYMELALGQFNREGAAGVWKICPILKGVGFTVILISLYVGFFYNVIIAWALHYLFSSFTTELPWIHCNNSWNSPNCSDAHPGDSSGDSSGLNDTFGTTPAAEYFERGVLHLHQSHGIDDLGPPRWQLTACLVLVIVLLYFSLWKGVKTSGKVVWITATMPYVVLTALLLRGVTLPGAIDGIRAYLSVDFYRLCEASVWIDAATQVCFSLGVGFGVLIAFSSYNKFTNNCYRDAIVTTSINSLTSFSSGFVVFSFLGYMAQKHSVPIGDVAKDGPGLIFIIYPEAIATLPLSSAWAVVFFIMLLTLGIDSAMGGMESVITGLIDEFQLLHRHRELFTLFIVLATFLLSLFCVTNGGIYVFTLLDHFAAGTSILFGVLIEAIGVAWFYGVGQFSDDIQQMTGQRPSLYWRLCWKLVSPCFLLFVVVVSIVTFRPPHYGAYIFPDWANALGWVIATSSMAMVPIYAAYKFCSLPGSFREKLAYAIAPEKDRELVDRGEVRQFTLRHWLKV

[5] = target: Sodium-dependent noradrenaline transporter (Homo sapiens, UniProt P23975); test: Displacement of [3H]nisoxetine from human NET; method in brief: as §1
Sodium-dependent noradrenaline transporter, sequence (P23975 whole entry): as the sequence (P23975 whole entry, looked up) above

[6] = target: Serotonin and norepinephrine transporters (SERT/NET) (Homo sapiens) (UniProt P31645+P23975); test: Selectivity for human SERT over human NET; format: protein assay
Serotonin and norepinephrine transporters (SERT/NET) (Homo sapiens), sequence (P23975 whole entry, looked up): as above
Serotonin and norepinephrine transporters (SERT/NET) (Homo sapiens), sequence (P31645 whole entry, looked up): as the sequence (P31645 whole entry) above

Monoamine transporters; serotonin & dopamine (Homo sapiens), sequence (P31645 whole entry, looked up): as the sequence (P31645 whole entry) above
Monoamine transporters; serotonin & dopamine (Homo sapiens), sequence (Q01959 whole entry, looked up): as the sequence (Q01959 whole entry, looked up) above
Sodium-dependent dopamine transporter, sequence (Q01959 whole entry): as the sequence (Q01959 whole entry, looked up) above

Structure (SMILES) | Ratio IC50 [1] | IC50 [2] | IC50 [3] | Ratio IC50 [4] | IC50 [5] | Ratio IC50 [6]
CN1C2C=C(C3c4ccccc4-c4ccccc43)CC1CC2 (centres undefined) | 13.6 | 9.35 µM | 0.69 µM | 0.113 | 82.7 µM | 0.0083
CN1C2CCC1CC(O)(C1c3ccccc3-c3ccc(Br)cc31)C2 (centres undefined) | 6.5 | 16.8 µM | 2.57 µM | 0.27 | 62.6 µM | 0.041
CN1C2CCC1CC(O)(C1c3ccccc3-c3ccccc31)C2 (centres undefined) | 0.015 | 0.543 µM | 35.4 µM | 0.0034 | 158 µM | 0.22
CN1C2C=C(c3c[nH]c4ccccc34)CC1CC2 (centres undefined) | 8.3 | 0.603 µM | 0.0726 µM | 0.15 | 3.96 µM | 0.018
C[N+]1(CCl)C2C=C(c3ccccc3-c3ccccc3)CC1CC2 (centres undefined) | 4.2 | 67 µM | 16.1 µM | 33.2 | 2.02 µM | 8
CN1C2CCC1CC(O)(c1ccccc1-c1ccccc1)C2 (centres undefined) | 1.58 | 3.98 µM | 2.52 µM | 0.06 | 66.3 µM | 0.038
CN1C2C=C(c3ccccc3-c3ccccc3)CC1CC2 (centres undefined) | 5.4 |  | 1.71 µM | 1.44 | 6.43 µM | 0.27
CN1C2C=C(c3ccc4c(c3)Cc3ccccc3-4)CC1CC2 (centres undefined) | 52.2 | 0.757 µM | 0.0145 µM | 0.23 | 3.36 µM | 0.0043
CN1C2CCC1CC(O)(c1cccc(-c3ccccc3)c1)C2 (centres undefined) | 5.81 | 21.9 µM | 3.77 µM | 0.53 | 41.5 µM | 0.091
CN1C2C=C(c3cccc(-c4ccccc4)c3)CC1CC2 (centres undefined) | 10.8 | 7.22 µM | 0.67 µM | 0.314 | 23 µM | 0.029
